Laboratory results from ChEMBL document CHEMBL4364291, “Benzylideneacetone Derivatives Inhibit Osteoclastogenesis and Activate Osteoblastogenesis Independently Based on Specific Structure-Activity Relationship” (J Med Chem, 2019).
Activity calls are given as the source filed them. The rule behind the calls is not given here.

Experiments:
MC3T3-E1 [1] = test: Induction of osteoblast differentiation in mouse MC3T3-E1 cells co-cultured with C57BL/6 mouse bone marrow macrophages assessed as activation of ALP production at 10 uM measured on day 14 relative to control; assay type: functional
In short: (§1)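 MC3T3-E1 cells were cocultured with C57BL/6 BMM in differentiation factors for both cell types, with 10 μM compound, and grown for 21 d. ALP production was measured at 7, 14 and 21 d after coculture induction, relative to untreated cells.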

BMDM [2] = test: Inhibition of M-CSF/RANKL-induced osteoclast differentiation in C57BL/6 mouse bone marrow macrophages co-cultured with mouse MC3T3-E1 cells assessed as reduction in multinucleated TRAP+ cells at 10 uM measured on day 6 by TRAP staining-based inverted microscopic analysis; assay type: functional, cell-based
In short: (§2)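 C57BL/6 BMM were cocultured with MC3T3-E1 preosteoblasts in osteoclast and osteoblast differentiation factors. The negative control had M-CSF only. Compound was added at a final 10 μM. TRAP staining and inverted-microscope inspection were done on day 6.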

BMDM [3] = test: Inhibition of M-CSF/RANKL-induced osteoclast differentiation in C57BL/6 mouse bone marrow macrophages co-cultured with mouse MC3T3-E1 cells assessed as reduction in multinucleated TRAP+ cells measured on day 6 by TRAP staining-based inverted microscopic analysis; assay type: functional, cell-based; in short: as §2
MC3T3-E1 [4] = test: Induction of osteoblast differentiation in mouse MC3T3-E1 cells co-cultured with C57BL/6 mouse bone marrow macrophages assessed as activation of ALP production at 10 uM measured on day 21 relative to control; assay type: functional; in short: as §1
MC3T3-E1 [5] = test: Induction of osteoblast differentiation in mouse MC3T3-E1 cells assessed as increase in osteocalcin expression at 50 uM after 7 days by Western blot analysis relative to control; assay type: functional
In short: (§3)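 MC3T3-E1 cells were differentiated with osteoblast differentiation factors, with or without 50 μM compound, for 21 d. The negative control lacked differentiation factors. Osteocalcin in culture medium was measured by Western blot at 7, 14 and 21 d. Values are mean ± SD of three independent experiments.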

MC3T3-E1 [6] = test: Induction of osteoblast differentiation in mouse MC3T3-E1 cells assessed as increase in osteocalcin expression at 50 uM after 14 days by Western blot analysis relative to control; assay type: functional; in short: as §3
MC3T3-E1 [7] = test: Induction of osteoblast differentiation in mouse MC3T3-E1 cells assessed as increase in osteocalcin expression at 50 uM after 21 days by Western blot analysis relative to control; assay type: functional; in short: as §3
MC3T3-E1 [8] = test: Induction of osteoblast differentiation in ascorbic acid/beta-glycerophosphate-induced mouse MC3T3-E1 cells co-cultured with C57BL/6 mouse bone marrow macrophages assessed as increase in osteocalcin expression at 10 uM measured on day 7 by Western blot analysis; assay type: functional, cell-based
In short: (§4)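 MC3T3-E1 and C57BL/6 BMM cocultures were given osteoblast plus osteoclast differentiation factors, with or without 10 μM compound, for 21 d. The negative control had M-CSF only. Osteocalcin in culture medium was quantified by Western blot at 7, 14 and 21 d.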

MC3T3-E1 [9] = test: Induction of osteoblast differentiation in ascorbic acid/beta-glycerophosphate-induced mouse MC3T3-E1 cells co-cultured with C57BL/6 mouse bone marrow macrophages assessed as increase in osteocalcin expression at 10 uM measured on day 21 by Western blot analysis; assay type: functional, cell-based; in short: as §4
BMDM [10] = test: Inhibition of RANKL-induced osteoclastogenesis in C57BL/6 mouse bone marrow macrophages assessed as effect on NFATc1 expression at 10 uM measured over 5 days by Western blot analysis; assay type: functional, cell-based
In short: (§5)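 C57BL/6 BMM were grown with M-CSF plus RANKL over the course of osteoclastogenesis, treated at 0.5 or 10 μM. NF-κB and NFATc1 were followed by Western blot. The negative control was M-CSF only.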

BMDM [11] = test: Suppression of NFATc1 expression in M-CSF induced C57BL/6 mouse bone marrow macrophages at 10 uM measured over 5 days by Western blot analysis; assay type: functional, cell-based
In short: (§6)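 C57BL/6 BMM were kept proliferating with M-CSF in the absence of RANKL and treated with compound (0.5 or 10 μM). NFATc1 expression was followed over the culture period by Western blot.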

[12] = Cytotoxicity against human HaCaT cells after 24 hrs by MTT assay; assay type: cell-based; details: read-out: LD50
In short: (§7)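 Cells were maintained in DMEM at 37 °C under 5% CO2. Growth and survival were estimated by MTT assay, and the value is reported as LD50.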

AGS = test: Antiproliferative activity against human AGS cells after 24 hrs by MTT assay; assay type: functional; details: read-out: LD50 (the source's name)
PC-3 = test: Antiproliferative activity against human PC3 cells after 24 hrs by MTT assay; assay type: functional; details: PC-3, 24 h, read-out: LD50 (the source's name); in short: as §7
BMDM [13] = test: Inhibition of RANKL-induced osteoclastogenesis in C57BL/6 mouse bone marrow macrophages assessed as increase in NFkappaB expression at 0.5 uM measured over 5 days by Western blot analysis; assay type: functional, cell-based; in short: as §5
BMDM [14] = test: Effect on NFkappaB expression in M-CSF induced C57BL/6 mouse bone marrow macrophages at 0.5 uM measured over 5 days by Western blot analysis; assay type: functional, cell-based
In short: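 C57BL/6 BMM were proliferated with M-CSF alone without RANKL and treated at 0.5 or 10 μM. NF-κB expression was followed over time by Western blot.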

BMDM [15] = test: Suppression of NFATc1 expression in M-CSF induced C57BL/6 mouse bone marrow macrophages at 0.5 uM measured over 5 days by Western blot analysis; assay type: functional, cell-based; in short: as §6
Mus musculus [16] = test: Antiosteoporotic activity in ddY mouse model of OVX-induced osteoporosis assessed as increase in femur bone mineral density at 1 mg/kg, po administered once daily via gavage for 4 weeks by microcomputed tomographic analysis; assay type: functional, organism-based
In short: (§8)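 Female ddY mice were ovariectomized. Oral gavage began 1 week after surgery and ran once daily for 28 d. Vehicle was 300 μL PBS containing 0.5% (v/v) DMSO, also given to sham and OVX controls. Mice were then euthanized and femur and tibia fixed for CT imaging. Values are mean ± SD of four mice.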

Mus musculus [17] = test: Antiosteoporotic activity in ddY mouse model of OVX-induced osteoporosis assessed as reduction in trabecular separation in femur bone at 1 mg/kg, po administered once daily via gavage for 4 weeks by microcomputed tomographic analysis; assay type: functional, organism-based; in short: as §8
T-24 = test: Antiproliferative activity against human T24 cells after 24 hrs by MTT assay; assay type: functional; details: T-24, 24 h, read-out: LD50 (the source's name)
[18] = Toxicity in ddY mouse model of OVX-induced osteoporosis assessed as increase in body weight at 1 mg/kg, po administered once daily via gavage for 4 weeks measured 5 weeks post OVX-challenge; assay type: organism-based; details: in vivo, 840 h
In short: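 Dosing of ddY mice began one week after ovariectomy: compound in 300 μL of 0.5% (v/v) DMSO-containing PBS by gavage once daily for 28 d. OVX and sham controls received vehicle. Body weight was compared with sham control 5 weeks after OVX.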

CC(=O)/C=C/c1ccc(O)c(O)c1
Activity (MC3T3-E1 [1]): 110%
inhibition (BMDM [2]): Active
inhibition (BMDM [3]): Dose-dependent effect
Activity (MC3T3-E1 [4]): 100%
fold change (FC) (MC3T3-E1 [5]): 1.8
fold change (FC) (MC3T3-E1 [6]): 4.1
fold change (FC) (MC3T3-E1 [7]): 2
Activity (MC3T3-E1 [8]): Active
Activity (MC3T3-E1 [9]): Active
inhibition (BMDM [10]): inactive
Activity (BMDM [11]): Active
CC50 at 24 h [12]: 3500 µM
CC50 (AGS): 60 µM
CC50 (PC-3): 66 µM

COc1ccc(/C=C/C(C)=O)cc1O
inhibition (BMDM [13]): Active
Activity (BMDM [14]): inactive
Activity (BMDM [15]): Active
Activity (Mus musculus [16]): Active
Activity (Mus musculus [17]): Active
CC50 (T-24): 180 µM
Activity [18]: Toxic
